Sampled rows, rich in hits. Any-hit rate of the full collection: about 1.7%.
CAL PDZ FP-1 = untagged CAL PDZ binding inhibitors, primary screen, biochemical, fluorescence polarization, HTS | 300,000 compounds, 0.92% hits | purified CAL PDZ, TMR-peptide fluorescence polarization, 1 h | inhibition, % at 24.9 µM | Golgi-associated PDZ and coiled-coil motif-containing protein (Homo sapiens), Q9HD26;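 active means mean inhibition of at least 30% with at least half of replicates also reaching 30%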;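 further: 0% = DMSO neutral control and 100% = excess unlabeled competitor peptide PRC23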
Keap1 Nrf2 FP = Keap1-Nrf2 protein-protein interaction inhibitors, primary screen, biochemical, fluorescence polarization, single point; Kelch-like ECH-associated protein 1 (Homo sapiens), Q14145; Keap1 Kelch-Nrf2 peptide fluorescence polarization, 1536-well; inhibition, % at 9.4 µM; 340,000 compounds, 0.15% hits; in the data active means inhibition above about 12%;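 further: human Keap1 Kelch domain with fluorescein labeled Nrf2 9mer peptide probe; 0% = neutral control wells and 100% = peptide positive control; higher means more block of Keap1 binding to Nrf2 peptide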
APOBEC3G inh = APOBEC3G DNA deaminase inhibitors, primary screen, biochemical, fluorescence, single-stranded DNA substrate, uHTS. 330,000 compounds, 0.28% hits. AID 493012, 2011. recombinant A3G, ssDNA deamination FAM/TAMRA fluorescence. inhibition, % at 20 µM;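 active means inhibition of at least 40% at 20 µM, with no more than 30% in the related APOBEC3A deaminase screen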;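 further: plate controls were DMSO wells with A3G for no effect and wells lacking A3G enzyme for full effect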
Target sequence (Q9HC16 whole entry, looked up): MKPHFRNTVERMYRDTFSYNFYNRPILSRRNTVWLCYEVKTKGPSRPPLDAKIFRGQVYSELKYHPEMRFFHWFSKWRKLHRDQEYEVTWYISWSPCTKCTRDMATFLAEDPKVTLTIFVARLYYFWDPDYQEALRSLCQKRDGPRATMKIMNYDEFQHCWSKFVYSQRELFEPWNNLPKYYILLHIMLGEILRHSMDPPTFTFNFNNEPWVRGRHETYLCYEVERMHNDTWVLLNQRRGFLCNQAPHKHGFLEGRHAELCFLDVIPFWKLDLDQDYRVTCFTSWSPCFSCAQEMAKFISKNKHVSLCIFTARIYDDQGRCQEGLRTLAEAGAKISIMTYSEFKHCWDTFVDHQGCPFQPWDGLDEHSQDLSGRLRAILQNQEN
A3A deaminase = APOBEC3A ssDNA deaminase inhibitors, primary screen, selectivity assay for APOBEC3G inhibitor project, biochemical, FAM/TAMRA oligo cleavage fluorescence; DNA dC->dU-editing enzyme APOBEC-3A (Homo sapiens), P31941; recombinant A3A, FAM/TAMRA ssDNA deamination fluorescence; inhibition, % at 20 µM; 330,000 compounds, 0.41% hits; AID 493011, 2011;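 active means at least 40% inhibition at 20 µM here, with at most 30% in a related deaminase screen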;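 further: plate controls were A3A with DMSO for no effect and wells lacking A3A enzyme for full effect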
Target sequence (P31941 whole entry, looked up): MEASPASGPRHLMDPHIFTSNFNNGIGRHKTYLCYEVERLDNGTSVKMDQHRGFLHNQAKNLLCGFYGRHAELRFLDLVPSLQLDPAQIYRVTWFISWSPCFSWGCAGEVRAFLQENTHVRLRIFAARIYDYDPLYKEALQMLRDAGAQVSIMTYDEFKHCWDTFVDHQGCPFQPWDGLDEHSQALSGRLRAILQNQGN
LANA DNA inh = inhibitors of KSHV C-LANA binding to DNA, primary screen, biochemical, fluorescence polarization, FAM-LBS DNA, MBP-C-LANA, single point. Kaposi's sarcoma herpesvirus LANA C-terminal domain (residues 932-1162) DNA binding. inhibition, % at 9 µM. 340,000 compounds, 0.078% hits;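 active means highest replicate inhibition at or above 60% at 9 µM, even if other replicates fall short; inactive means all replicates below 60% inhibition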;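 further: 0% = neutral control wells and 100% = 4 µM acridine orange control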
CAL PDZ FP-2 = CAL PDZ peptide-binding inhibitors, primary screen, biochemical, fluorescence polarization, Cer-tagged CAL PDZ, HTS. Golgi-associated PDZ and coiled-coil motif-containing protein (Homo sapiens), Q9HD26. purified CAL PDZ, TMR-peptide fluorescence polarization, 1 h. inhibition, % at 20 µM. 330,000 compounds, 0.02% hits. AID 504414, 2011;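 active means highest replicate inhibition of at least 40%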;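 further: plate controls were DMSO neutral control wells for no effect and unlabeled competitor peptide control wells for full effect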
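System: tagged CAL PDZ domain. Schedule: 1 h room-temperature incubation prior to read. Signal: fluorescence polarization (mP). Measure: percent inhibition from loss of millipolarization.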
APOBEC3A confirm = APOBEC3A deaminase inhibitors, retest, confirmation, selectivity assay for APOBEC3G inhibitor project, biochemical, single concentration, fluorescence readout; shares compounds with A3A deaminase; recombinant A3A, ssDNA deaminase UDG fluorescence assay; inhibition, % at 20 µM; 1,400 compounds, 63% hits;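 active means inhibition reaching a set limit, 80% of the first screen's cutoff, at 20 µM in any replicate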;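 further: plate controls were DMSO wells with A3A for no effect and wells lacking A3A enzyme for full effect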
UDG ctr A3A = E. coli UDG inhibitors, confirmation, counter-screen for APOBEC3A inhibitor project, biochemical, single concentration, fluorescence, FAM/TAMRA oligo; shares compounds with A3A deaminase; UDG counterscreen, FAM/TAMRA uracil oligo fluorescence; inhibition, % at 20 µM; 1,000 tested, under 10 active; call rule not given here
Starred values were filed as active, the others as inactive; . = no result given.

SMILES	CAL PDZ FP-1	Keap1 Nrf2 FP	APOBEC3G inh	A3A deaminase	LANA DNA inh	CAL PDZ FP-2	APOBEC3A confirm	UDG ctr A3A
COCc1ccc(C(=O)Nc2ccccc2C(=O)NCc2cccnc2)cc1	-2.7	-1.3	-10.9	-1.9	1.0	-2.3	.	.
O=C(NCc1ccc2c(c1)OCO2)c1cc(-n2cnnc2)ccc1Cl	-3.3	-3.4	11.7	57.2*	1.5	-0.2	71.9*	-0.9
CCC(C)N(C(=O)c1csnn1)C(C(=O)NC(C)(C)C)c1ccccc1 (centres undefined)	-3.7	-7.9	-4.5	61.6*	0.5	0.1	-9.1	-0.1
C[N+]1(C2CCC3CCCC2C3O)CCCCC1 (centres undefined)	1.5	-4.3	20.8	64.9*	0.0	-1.8	67.9*	3.6
CCN(CC(=O)Nc1c(F)cccc1F)C(=O)CCCOc1ccccc1	3.0	-1.7	.	.	-1.2	-1.5	.	.
Cc1ccc(Cl)cc1NC(=O)COC(=O)CN1C(=O)C2CCCCC2C1=O (centres undefined)	.	-0.3	-3.6	-2.8	-1.9	-0.3	.	.
CCC(=O)n1nc(-c2ccc(Cl)cc2)nc1SC	2.9	3.1	-4.3	-2.7	0.2	-2.3	.	.
Cc1ccc(Nc2nc3ccccc3n3nnnc23)cc1	2.8	0.7	3.0	46.3*	-0.3	1.5	1.2	.
Cc1cc(O)c(/C=N/Nc2ccc(Cl)cc2)c(=O)o1	-2.7	1.7	32.0	6.0	3.9	-2.1	.	.
O=C(O)c1cc(Cl)c2c(c1)OCO2	5.8	-3.4	8.1	42.8*	8.3	0.1	27.1	.
C[n+]1cccc(/C=N/NC(=O)CC23CC4CC(CC(C4)C2)C3)c1	-0.4	1.5	16.4	44.7*	-1.4	-3.5	67.2*	0.5
CCOC(=O)c1nn(-c2ccccc2C)c(=O)c2c(N)scc12	2.7	1.6	28.8	0.5	0.7	-0.1	.	.
Cc1ccc(C)c(NC(=O)c2ncn[nH]2)c1	-3.2	1.2	12.3	45.3*	0.0	-2.1	40.8*	-1.2
CC(=O)OCCCN1C(=O)c2ccc(Br)cc2C1=O	.	5.3	-2.9	-0.1	-1.2	-1.8	.	.
CC(=O)Nc1cc(-c2ccccc2)ccc1O	-1.5	-9.4	16.4	46.6*	-1.1	0.0	60.1*	-2.9
COc1cc2c(c(OCC(=O)NC(C)C)c1)C(=O)O[C@@H](C)CCCC(=O)CCCCC2	-24.1	6.8	-0.3	0.1	3.5	-1.0	.	.
O=C(CN1C(=O)NC2(CCSC2)C1=O)NCc1ccccc1 (centres undefined)	-2.4	-3.9	-9.5	84.2*	-0.2	-1.4	-6.4	-2.0
O=C(O)c1cc(-c2ccc(/C=C3\NC(=O)N(c4ccccc4)C3=O)o2)ccc1Cl	1.8	2.7	18.2	58.4*	7.7	-4.0	35.2*	-2.7
O=S(=O)(c1ccccc1)N1CCC2(CC1)OCCO2	4.3	2.2	0.0	1.2	-0.6	-0.7	.	.
Cc1ccc(C)c(NC(=O)c2cnccn2)c1	2.4	0.3	1.0	0.5	0.1	-1.3	.	.
C[n+]1c(/C=C/c2ccc(O)cc2)ccc2ccccc21	-2.5	-8.5	27.6	57.3*	-3.1	-0.1	75.3*	5.3
COc1cc(C)c(NC(=O)C2CCN(S(=O)(=O)c3cccs3)CC2)cc1OC	0.4	3.1	17.7	57.0*	-0.5	-0.6	54.7*	0.0
CC(C)C[C@@H](CSc1ccccc1)N1CCN(CC(C)C)CCC1=O	3.6	3.5	-9.7	0.0	0.8	-0.2	.	.
Cc1ccc(NC(=O)c2ccc3c(c2)NC(=O)CS3)nc1	.	-2.3	-5.9	2.5	1.5	-0.9	.	.
O=C(c1ccsc1)N1CCCC(Nc2cccc(F)c2)C1 (centres undefined)	-3.6	1.3	1.8	-0.1	-0.5	-1.9	.	.
SMILES	CAL PDZ FP-1	Keap1 Nrf2 FP	APOBEC3G inh	A3A deaminase	LANA DNA inh	CAL PDZ FP-2	APOBEC3A confirm	UDG ctr A3A
Cc1ccc(/C=C2/SC(=Nc3ccc(F)cc3)NC2=O)s1	-3.7	6.0	16.9	50.8*	2.2	.	63.1*	-2.0
Cc1ccc(C(=O)Nc2cc([N+](=O)[O-])ccc2C)cc1	-3.7	4.3	-8.9	-4.4	-0.6	0.4	.	.
Oc1ccccc1/C=N/[n+]1ccccc1	6.6	-3.2	14.8	69.4*	-2.1	0.2	65.9*	-0.7
N#CCC(=O)N/N=C/c1cn(Cc2ccccc2C#N)c2ccccc12	-1.4	-2.3	18.4	56.3*	0.6	-0.1	71.9*	3.1
Cc1ccccc1C(=O)c1cccn1CC(=O)NCCCN1CCCCC1	-2.9	-3.6	14.0	2.6	-1.5	-1.4	.	.
O=C(CSc1nnc(-c2ccncc2)n1-c1ccccc1)N1CCN(c2ccc(Cl)cc2)CC1	-4.2	2.9	15.2	43.7*	2.7	-2.7	65.4*	0.2
CC(=O)c1ccccc1NS(=O)(=O)c1cccc2nsnc12	8.6	-0.2	7.7	41.2*	1.3	-1.2	29.0*	2.4
CCOC(=O)C1CCN(S(=O)(=O)c2ccc3c(c2)NC(=O)CS3)CC1	14.7	-5.3	6.5	0.7	2.0	-2.1	.	.
COc1cc(Cn2c(=O)c3c(OC)c(C)cnc3n(C)c2=O)cc(OC)c1	2.5	5.1	-8.1	-6.4	-2.4	-2.0	.	.
CCOC(=O)C1=NNC2(c3ccc(Cl)cc3)C(=O)N(c3ccc(C)cc3)C(=O)C12 (centres undefined)	4.4	-1.5	-0.9	3.4	1.1	-0.2	.	.
Cc1ccc(S(=O)(=O)N(C)c2ccc(OCC(=O)N3CCCCC3)cc2)cc1	-2.8	-4.0	-5.5	-3.2	-0.9	-1.8	.	.
COc1cc([N+](=O)[O-])ccc1NC(=O)COC(=O)c1c[nH]c(=O)[nH]c1=O	-5.8	-0.6	-2.3	-0.1	0.9	-0.8	.	.
COc1ccc(N=Nc2[nH]c3ccc(C)cc3c2O)cc1	1.3	0.9	21.1	75.0*	-0.5	-2.3	52.4*	0.0
